From ChEMBL document CHEMBL2176936, “Identification of a 4-(hydroxymethyl)diarylhydantoin as a selective androgen receptor modulator” (J Med Chem, 2012)

How the values were obtained:
[1] = test system: Rattus norvegicus; experiment: Anabolic activity in ORX rat model assessed as weight of levator ani muscle at 30 mg/kg/day, po administered for 4 days; type: functional
In short: (§1)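 Hershberger-type model in castrated immature male rats: left untreated one week after castration, then dosed four days (test compounds oral; testosterone propionate sc). Levator ani and ventral prostate weights normalised to body weight; activity % = (W/BW treated − W/BW ORX)/(W/BW sham − W/BW ORX) × 100. A50 = dose giving 50% activity on the tissue.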

[2] = test system: Rattus norvegicus; experiment: Androgenic activity in ORX rat model assessed as weight of ventral prostate at 10 mg/kg/day, po administered for 4 days; type: functional, Prostate gland; in short: as §1
[3] = Oral bioavailability in monkey; type: ADME, organism-based, Macaca mulatta; conditions: rhesus monkey, in vivo
[4] = Oral bioavailability in rat at 10 mg/kg and 3 mg/kg, iv; type: ADME, organism-based; conditions: in vivo
In short: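 Absolute oral bioavailability in rats: single oral dose 10 mg/kg in EtOH/PEG400/H₂O (1/79/20, v/v/v) compared with single iv dose 3 mg/kg in DMSO/PEG400/H₂O (1/65/34, v/v/v).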

[5] = test system: Rattus norvegicus; experiment: Androgenic activity in ORX rat model assessed as weight of ventral prostate at 30 mg/kg/day, po administered for 4 days; type: functional, Prostate gland; in short: as §1
[6] = test system: Rattus norvegicus; experiment: Anabolic activity in ORX rat model assessed as weight of levator ani muscle at 10 mg/kg/day, po administered for 4 days; type: functional; in short: as §1
[7] = test system: Rattus norvegicus; experiment: […] activity in ORX rat model assessed as activity on ventral prostate at 30 mg/kg/day, po administered for 4 days; type: functional, Prostate gland; in short: as §1
[8] = AUC (0 to infinity) in Sprague-Dawley rat at 3 mg/kg, iv; type: ADME, organism-based; design: dose 3 mg/kg, route intravenous, time infinity; conditions: plasma
[9] = AUC (0 to infinity) in Sprague-Dawley rat at 10 mg/kg, po; type: ADME, organism-based; design: time infinity, dose 10 mg/kg, route oral; conditions: plasma
[10] = Volume of distribution at steady state in Sprague-Dawley rat at 3 mg/kg, iv; type: ADME, organism-based; design: dose 3 mg/kg, route intravenous; conditions: in vivo, read-out: Vdss
In short: (§2)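 Male Sprague-Dawley rats, single dose: iv 3 mg/kg in DMSO/PEG200/H₂O (1/79/20, v/v/v), or oral 10 mg/kg in EtOH/PEG200/H₂O (1/79/20, v/v/v). Two groups of three rats; N = 2 rats for one arm. CL, T1/2, Vdss, AUC(0−∞) and F derived.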

[11] = test system: Rattus norvegicus; experiment: Anabolic activity in ORX rat model assessed as increase in levator ani muscle weight at 10 mg/kg/day, po administered for 3 months relative to sham-treated control; type: functional
In short: (§3)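 Rats castrated at seven weeks of age, then given compound orally for three months in a prophylactic setting at 10 mg/kg/day. Levator ani and prostate weights normalised with sham-operated rats set to 100% and ORX rats set to 0%.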

[12] = Oral bioavailability in Sprague-Dawley rat at 10 mg/kg; type: ADME, organism-based; conditions: in vivo; in short: as §2
[13] = test system: Rattus norvegicus; experiment: […] activity in ORX rat model assessed as increase in prostate weight at 10 mg/kg/day, po administered for 3 months relative to sham-treated control; type: functional, Prostate gland; in short: as §3
[14] = test system: Rattus norvegicus; experiment: Anabolic activity in ORX rat model assessed as dose required for 50% activity on levator ani muscle po administered for 4 days; type: functional; in short: as §1
[15] = Half life in Sprague-Dawley rat at 3 mg/kg, iv; type: ADME, organism-based; design: dose 3 mg/kg, route intravenous; conditions: in vivo; in short: as §2
[16] = Clearance in Sprague-Dawley rat at 3 mg/kg, iv; type: ADME, organism-based; design: dose 3 mg/kg, route intravenous; conditions: in vivo; in short: as §2
[17] = Half life in Sprague-Dawley rat at 10 mg/kg, po; type: ADME, organism-based; design: dose 10 mg/kg, route oral; conditions: in vivo; in short: as §2
[18] = test system: Rattus norvegicus; experiment: Anabolic activity in ORX rat model assessed as weight of levator ani muscle at 1 mg/kg/day, sc administered for 4 days; type: functional; conditions: route subcutaneous; in short: as §1
[19] = test system: Rattus norvegicus; experiment: Androgenic activity in ORX rat model assessed as dose required for 50% activity on ventral prostate po administered for 4 days; type: functional, Prostate gland; in short: as §1
[20] = test system: Rattus norvegicus; experiment: Androgenic activity in ORX rat model assessed as weight of ventral prostate at 1 mg/kg/day, sc administered for 4 days; type: functional, Prostate gland; conditions: route subcutaneous; in short: as §1

| SMILES | Activity [2] [%] | bioavailability [4] [%] | Activity [6] [%] | also measured |
| --- | --- | --- | --- | --- |
| CN1C(=O)N(c2ccc(C#N)c(C(F)(F)F)c2)C(=O)[C@@]1(C)c1ccc(O)cc1 | 12 | < 9 | – | Activity [1]: 77%; bioavailability [3]: < 9%; Activity [5]: 26% |
| CN1C(=O)N(c2ccc(C#N)c(C(F)(F)F)c2)C(=O)C1(C)c1ccc(O)cc1 (racemic) | 8 | 1.5 | 68 | Activity [1]: 89%; Activity [5]: 16% |
| CCN1C(=O)N(c2ccc(C#N)c(C(F)(F)F)c2)C(=O)C1(CO)c1ccccc1 (racemic) | 59 | 76 | 112 | – |
| CN1C(=O)N(c2ccc(C#N)c(C(F)(F)F)c2)C(=O)C1(CO)c1ccccc1 (racemic) | 13 | 63 | – | Activity [1]: 96%; Activity [5]: 14% |
| CN1C(=O)N(c2ccc(C#N)c(C(F)(F)F)c2)C(=O)[C@]1(CO)c1ccccc1 | – | – | 101 | – |
| CN1C(=O)N(c2ccc(C#N)c(C(F)(F)F)c2)C(=O)[C@@]1(CO)c1ccccc1 [GLPG0492] | 24 | 56 | 101 | %max [7]: 30%; AUC(0-inf) [8]: 2.36 µg·h/mL; AUC(0-inf) [9]: 4.67 µg·h/mL; Activity [1]: 106%; Vd [10]: 2.5 L/kg; Activity [11]: 117%; Activity [5]: 26%; bioavailability [12]: 56%; Activity [13]: 25%; Activity [14]: 0.75 mg/kg/day; half-life [15]: 1.5 h; clearance [16]: 1.3 L/h/kg; half-life [17]: 2.2 h |
| CN1C(=O)N(c2ccc(C#N)c(C(F)(F)F)c2)C(=O)C1(CO)c1ccc(F)cc1 (racemic) | – | 87 | – | – |
| CN1C(=O)N(c2ccc(C#N)c(C(F)(F)F)c2)C(=O)C1(C)c1ccc2[nH]ccc2c1 (racemic) | – | 19 | – | – |
| CCC(=O)O[C@H]1CC[C@H]2[C@@H]3CCC4=CC(=O)CC[C@]4(C)[C@H]3CC[C@]12C [TESTOSTERONE PROPIONATE] | – | – | – | Activity [18]: 99%; Activity [19]: 0.2 mg/kg/day; Activity [14]: 0.3 mg/kg/day; Activity [20]: 73% |
| CC(C)N1C(=O)N(c2ccc(C#N)c(C(F)(F)F)c2)C(=O)C1(CO)c1ccccc1 (racemic) | 60 | – | 109 | – |
| CN1C(=O)N(c2ccc(C#N)c(C(F)(F)F)c2)C(=O)C1(CO)c1ccccc1Cl (racemic) | 7 | – | 26 | – |
| CN1C(=O)N(c2ccc(Cl)c(Cl)c2)C(=O)C1(CO)c1ccccc1 (racemic) | 23 | – | 96 | – |
| C#CCN1C(=O)N(c2ccc(C#N)c(C(F)(F)F)c2)C(=O)C1(CO)c1ccccc1 (racemic) | 43 | – | 96 | – |
| Cc1cccc(C2(CO)C(=O)N(c3ccc(C#N)c(C(F)(F)F)c3)C(=O)N2C)c1 (racemic) | 0 | – | 24 | – |
| CN1C(=O)N(c2ccc(C#N)c(C(F)(F)F)c2)C(=O)C1(C)c1ccc2[nH]cnc2c1 (racemic) | – | 100 | – | – |
| CN1C(=O)N(c2ccc(C#N)c(C(F)(F)F)c2)C(=O)C1(CO)c1ccc(Cl)cc1 (racemic) | 0 | 99 | 35 | – |
| CN1C(=O)N(c2ccc(C#N)c(C(F)(F)F)c2)C(=O)C1(CO)c1ccc(O)cc1 (racemic) | – | 15 | – | Activity [1]: 82%; Activity [5]: 55% |
| CN1C(=O)N(c2ccc(C#N)c(C(F)(F)F)c2)C(=O)C1(CO)c1cccc(C#N)c1 (racemic) | 26 | – | 84 | – |
| COc1ccc(C2(CO)C(=O)N(c3ccc(C#N)c(C(F)(F)F)c3)C(=O)N2C)cc1 (racemic) | – | 25 | – | Activity [1]: 130%; Activity [5]: 95% |
| CN1C(=O)N(c2ccc(C#N)c(C(F)(F)F)c2)C(=O)C1(CO)c1cccc(Cl)c1 (racemic) | 16 | – | 66 | – |
| CN1C(=O)N(c2ccc(C#N)c(C(F)(F)F)c2)C(=O)C1(CO)c1ccc(C#N)cc1 (racemic) | 11 | – | 12 | – |
